From ChEMBL document CHEMBL4602675, “The Marine Natural Product Manzamine A Inhibits Cervical Cancer by Targeting the SIX1 Protein” (J Nat Prod, 2020) come the findings set out here.

The test system of assay [1] is SiHa. The experiment in a line: Antiproliferative activity against human SiHa cells assessed as reduction in cell viability after 48 hrs by CellTiter-Glo assay. The class given is functional, cell-based. Summed up:
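ATP-based luminescent viability readout. Cells were grown in DMEM with 10% FBS, 2 mM L-glutamine and penicillin-streptomycin at 37 °C, 5% CO2. 2 × 10^4 cells/well were seeded, then exposed the next day to 0–40 μM for 24, 48 or 72 h. % viability = 100 × treated/control. IC50 was fitted from a sigmoid dose-response curve. Run at least three times in quadruplicate; mean ± SEM.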

In assay [2] the test system is HeLa. The experiment in a line: Inhibition of colony formation in human HeLa cells at 2 to 4 uM afer 1 week by crystal violet staining based assay. The class given is functional, cell-based. In outline:
(§1)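 Cells were grown in DMEM with 10% FBS, seeded at 1 × 10^3 cells/ml in six-well plates, incubated overnight, then exposed to 2 or 4 μM at 37 °C under 5% CO2 for one week. Colonies were fixed with 4% paraformaldehyde, stained with 0.5% crystal violet and photographed.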

Assay [3] has as its system SiHa. The experiment in a line: Inhibition of colony formation in human SiHa cells at 2 to 4 uM afer 1 week by crystal violet staining based assay. The class given is functional, cell-based. Summed up: as §1
Assay [4] concerns C-33-A. The experiment in a line: Cell cycle arrest in human C33A cells assessed as accumulation at G0/G1 phase at 4 uM after 24 hrs by propidium iodide staining based flow cytometric analysis (reference value: 58.4%). The format is functional. Summed up:
(§2)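 Cells in DMEM/10% FBS at 37 °C, 5% CO2 were given 4 μM for 24, 48 or 72 h, with DMSO as control. After trypsinization they were fixed in chilled 70% ethanol on ice for 30 min, treated with RNase A (1 mg/mL) for 30 min at room temperature, and stained with PI (20 μg/mL). At least 10 000 events were read by flow cytometry to give sub-G1, G0/G1, S and G2/M fractions; mean ± SEM.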

Assay [5] relates to C-33-A. The experiment in a line: Cell cycle arrest in human C33A cells assessed as accumulation at G0/G1 phase at 4 uM after 72 hrs by propidium iodide staining based flow cytometric analysis (reference value: 60%). The class given is functional. In outline:
as §2

Assay [6] has as its system SiHa. The experiment in a line: Cell cycle arrest in human SiHa cells assessed as accumulation at G2/M phase at 4 uM after 48 hrs by propidium iodide staining based flow cytometric analysis (reference value: 14.7%). The class given is functional. In outline:
(§3)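 Cells in DMEM with 10% FBS, 2 mM L-glutamine, pen-strep, 37 °C, 5% CO2; seeded and left overnight, then treated at 4 μM with DMSO as control. Harvested by trypsin at 24, 48 or 72 h, fixed in chilled 70% ethanol 30 min on ice, RNase A (1 mg/mL) 30 min at room temperature, PI (20 μg/mL). Flow cytometry, ≥10 000 events, G0/G1, S, G2/M fractions; mean ± SEM.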

The subject of assay [7] is HeLa. The experiment in a line: Cell cycle arrest in human HeLa cells assessed as accumulation at G0/G1 phase at 4 uM after 48 hrs by propidium iodide staining based flow cytometric analysis (reference value: 69.6%). The format is functional. Summed up:
as §2

For assay [8], the system named is HeLa. The experiment in a line: Cell cycle arrest in human HeLa cells assessed as accumulation at G2/M phase at 4 uM after 48 hrs by propidium iodide staining based flow cytometric analysis (reference value: 16.2%). The class given is functional.
Assay [9] relates to HeLa. The experiment in a line: Cell cycle arrest in human HeLa cells assessed as accumulation at G0/G1 phase at 4 uM after 72 hrs by propidium iodide staining based flow cytometric analysis (reference value: 76.4%). The format is functional. In outline:
as §2

For assay [10], the system named is HeLa. The experiment in a line: Cell cycle arrest in human HeLa cells assessed as accumulation at G2/M phase at 4 uM after 72 hrs by propidium iodide staining based flow cytometric analysis (reference value: 12.6%). The class given is functional. In outline:
as §2

Assay [11] deals with C-33-A. The experiment in a line: Induction of apoptosis in human C33A cells assessed as necrotic cells at 4 uM after 48 hrs by Annexin V-FITC/PI double staining based flow cytometric analysis (reference value: 1.9%). The format is functional.
Assay [12] deals with SiHa. The experiment in a line: Induction of apoptosis in human SiHa cells assessed as early apoptotic cells at 4 uM after 24 hrs by Annexin V-FITC/PI double staining based flow cytometric analysis (reference value: 5.4%). The class given is functional.
Assay [13] has as its system SiHa. The experiment in a line: Cell cycle arrest in human SiHa cells assessed as increase in accumulation at G0/G1 phase at 4 uM incubated for 24 hrs by propidium iodide staining based flow cytometric analysis. The format is functional. In outline:
as §3

Assay [14] has as its system SiHa. The experiment in a line: Cell cycle arrest in human SiHa cells assessed as increase in accumulation at G0/G1 phase at 4 uM incubated for 48 hrs by propidium iodide staining based flow cytometric analysis. The class given is functional. In outline: as §3
Assay [15] has as its system C-33-A. The experiment in a line: Induction of apoptosis in human C33A cells assessed as apoptotic cells at 4 uM after 48 hrs by Annexin V-FITC/PI double staining based flow cytometric analysis (reference value: 17.3%). The class given is functional.
The target of assay [16] is Protein E6 (Human papillomavirus 16) (UniProt P03126). The experiment in a line: Inhibition of Human papillomavirus type16 derived E6 in human SiHa cells assessed as increase in p53 protein expression at 2 to 4 uM after 48 hrs by Western blot analysis. The class given is cell-based. In outline: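 Cells were seeded at 1 × 10^6 per 100 mm dish and treated next day with 2 or 4 μM for 48 h. They were trypsinised, PBS-washed and lysed in RIPA with protease inhibitors. Equal protein was run on SDS-PAGE and transferred to PVDF. Primary antibodies were used at 1:500, with BSA 3% for blocking and antibodies for CK2α, Rb and pRb, otherwise 5% milk in TBST. HRP secondary at 1:2000, chemiluminescence detection.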
Chain of Protein E6 (Human papillomavirus 16) (P03126 whole entry): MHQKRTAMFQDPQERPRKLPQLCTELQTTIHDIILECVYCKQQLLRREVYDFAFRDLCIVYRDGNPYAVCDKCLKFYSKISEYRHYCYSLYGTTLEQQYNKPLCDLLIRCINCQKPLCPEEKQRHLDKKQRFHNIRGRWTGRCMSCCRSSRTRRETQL

The subject of assay [17] is C-33-A. The experiment in a line: Cell cycle arrest in human C33A cells assessed as increase in p21 protein expression at 2 to 4 uM after 48 hr by Western lot analysis. The class given is functional, cell-based. Summed up: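 Western blot. 1 × 10^6 cells were seeded per 100 mm dish and exposed the next day to 2 or 4 μM for 48 h. Cells were trypsinized and lysed in RIPA buffer with protease inhibitors. Equal protein was run on SDS-PAGE and transferred to PVDF, which was blocked in 5% milk/TBST. Anti-p53 and anti-p21 (also GAPDH) were used at 1:500 and HRP secondary at 1:2000; chemiluminescent detection.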

The target in assay [18] is T1, Homeobox protein SIX1 (Homo sapiens) (UniProt Q15475).
T1 sequence (whole entry): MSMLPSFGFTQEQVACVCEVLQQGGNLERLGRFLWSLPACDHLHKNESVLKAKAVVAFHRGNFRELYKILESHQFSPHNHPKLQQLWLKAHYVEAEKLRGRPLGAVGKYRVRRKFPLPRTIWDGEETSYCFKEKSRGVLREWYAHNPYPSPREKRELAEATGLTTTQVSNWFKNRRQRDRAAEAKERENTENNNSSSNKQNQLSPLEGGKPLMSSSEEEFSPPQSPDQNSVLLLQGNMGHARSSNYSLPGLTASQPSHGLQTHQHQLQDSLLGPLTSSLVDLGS
The experiment in a line: Potency index, ratio for inhibition activity of apigenin to test compound for inhibition of SIX1 in human C33A cells after 48 hrs by Western blot analysis. The class given is cell-based. Conditions: C-33-A. Summed up: (§4)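 Cells plated at 1 × 10^6 per 100 mm dish and treated next day for 48 h with test compound (2 or 4 μM) or apigenin (10, 20 or 40 μM). RIPA lysates with protease inhibitors; equal protein loaded for SDS-PAGE, then PVDF transfer. Blocked in 5% milk/TBST (3% BSA for CK2α); anti-SIX1 or anti-CK2α 1:500, HRP secondary 1:2000; chemiluminescent detection.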

In assay [19] the target is T1, Homeobox protein SIX1 (Homo sapiens). The experiment in a line: Potency index, ratio for inhibition activity of apigenin to test compound for inhibition of SIX1 in human CaSki cells after 48 hrs by Western blot analysis. The class given is cell-based. Conditions: Ca-Ski. Summed up:
as §4

Calls of active or inactive are those of the source. The calls are words filed in the database; no cut-off is given here.

Consider `O[C@]12C=C(c3nccc4c3[nH]c3ccccc34)[C@@H]3CCN(CCCC/C=C\CC1)C[C@@]31C[C@@H]3/C=C\CCCCN3[C@H]12` [MANZAMINE A], for which, in the assay with SiHa [1], the 50% inhibitory concentration (IC50) worked out at 9.9 µM. In addition, the inhibition entry (in the assay with HeLa [2]; in the assay on SiHa [3]; in assay [16]) was “Active” in each case. In addition, the Activity was found to be 58.5% in the assay on C-33-A [4]; 34.2% with C-33-A [5]; 8.2% in the assay on SiHa [6]; 63.9% in the assay on HeLa [7]; 20.8% in the assay with HeLa [8]; 49.1% in the assay with HeLa [9]. The Activity in the assay with HeLa [10] worked out at 16.2%; in the assay with C-33-A [11], 11.1%; in the assay with SiHa [12], 13.7%; in the assay on C-33-A [15], 36.5%. For the same compound, the “fold change (FC)” value in the assay on SiHa [13] and in the assay with SiHa [14] was 1.2 in each case. Further, the outcome in the assay with C-33-A [17] was inactive. For the same compound, the Ratio in assay [18] and in assay [19] was 10 each time.
